Published values pooled from the literature.
Protocols differ between the studies behind these lines.
HLA class I histocompatibility antigen, A alpha chain: HLA class I histocompatibility antigen, A alpha chain (Homo sapiens, UniProt P04439)
Htr2c: 5-hydroxytryptamine receptor 2C (Htr2c, Mus musculus, UniProt P34968)
BACE1: Beta-secretase 1 (BACE1, Homo sapiens, UniProt P56817)

CC(C)C[C@H](NC(=O)[C@@H]1CCCN1C(=O)[C@H](Cc1c[nH]c2ccccc12)NC(=O)[C@H](CC(=O)O)NC(=O)[C@H](Cc1ccc(O)cc1)NC(=O)[C@@H](NC(=O)[C@@H](N)Cc1ccc(O)cc1)C(C)C)C(=O)N[C@H](C(=O)N[C@@H](Cc1ccccc1)C(=O)O)[C@@H](C)O
IC50 (HLA class I histocompatibility antigen, A alpha chain; cell-free assay): 21500 nM

COc1cc(CCN)c(OC)cc1Br
EC50 (Htr2c; G protein activation; agonist; BRET): 4.27 nM

C=CCOc1ccc(C(=O)/C=C/c2ccc(OC)cc2)c(OS(C)(=O)=O)c1I
IC50 (BACE1; enzyme activity; inhibitor; fluorescence): 48100 nM

CCN(CC)C(=O)[C@@H]1C=C2c3cccc4[nH]cc(c34)C[C@H]2N(C)C1
EC50 (D(2) dopamine receptor (DRD2, Homo sapiens, UniProt P14416); G protein activation; agonist; BRET): 1.58 nM

COc1cc(CCN)c(OC)cc1C#N
EC50 (Htr2c; G protein activation; agonist; BRET): 200 nM

C=CCOc1ccc(C(=O)/C=C/c2cccc(F)c2)c(OS(=O)(=O)c2ccc(OC)cc2)c1I
IC50 (BACE1; enzyme activity; inhibitor; fluorescence): 21600 nM

CC(C)C[C@H](NC(=O)[C@@H](NC(=O)[C@H](CCCCN)NC(=O)[C@H](CC(=O)O)NC(=O)[C@H](Cc1ccc(O)cc1)NC(=O)[C@H](C)NC(=O)[C@@H](N)CCCNC(=N)N)[C@@H](C)O)C(=O)N[C@@H](Cc1ccc(O)cc1)C(=O)N[C@@H](Cc1ccccc1)C(=O)O
IC50 (HLA class I histocompatibility antigen, A alpha chain; cell-free assay): 15 nM

CCCC[C@H](NC(C)=O)C(=O)N[C@H]1CC(=O)NCCCC[C@@H](C(=O)N2CCC[C@@H]2C(=O)N[C@@H](C(=O)N2CCC[C@@H]2C(N)=O)C(C)C)NC(=O)[C@H](Cc2c[nH]c3ccccc23)NC(=O)[C@H](CCCNC(=N)N)NC(=O)[C@@H](Cc2ccccc2)NC(=O)[C@@H]2CCCN2C1=O
EC50 (Melanocyte-stimulating hormone receptor (MC1R, Homo sapiens, UniProt Q01726); cAMP; agonist): 0.407 nM
